Reference: ChEMBL document CHEMBL4007447, “Synthesis, biological evaluation and molecular docking study of N-(2-methoxyphenyl)-6-((4-nitrophenyl)sulfonyl)benzamide derivatives as potent HIV-1 Vif antagonists” (Eur J Med Chem, 2017)
≈ marks a conversion by molar mass, not a printed value. Calls of active or inactive are those of the source. No cut-off for these calls is given here.

Experiments:
[1] = tested on: Human immunodeficiency virus 1; test: Inhibition of HIV1 Vif expressed in TREX-hVif-15 cells co-expressing EYFP-N1-tagged human A3G assessed as reduction in Vif-mediated A3G degradation at 5 to 20 ug/ml after 48 hrs by flow cytometry; type: cell-based
In short: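 TREX-hvif-15 cells, in which Vif is under Tet-On control, were plated at 2×10^5 cells/well and grown overnight. At about 80% confluence they were transfected with EYFP-N1-hA3G. After 6 h the cells were washed, and compounds at varied concentrations were added together with doxycycline to induce Vif. Cells were trypsin-harvested 48 h post-transfection, and EYFP-positive cells were measured by flow cytometry. The no-Vif condition was set to 100%.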

[2] = tested on: Human immunodeficiency virus 1; test: Antiviral activity against HIV1 subtype B NL4-3 infected in human H9 cells assessed as reduction in p24 level after 7 days by ELISA; type: functional, cell-based; settings: Human immunodeficiency virus 1, subtype B NL4-3, H9, 168 h
In short: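 H9 cells infected with NL4-3 at MOI 0.03 for 2 h, washed three times, then seeded at 4×10^4 cells/well with serially diluted compound. Incubated 7 days; supernatant p24 measured by in-house ELISA and EC50 calculated. Three separate experiments, mean ± standard deviation.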

[3] = Aqueous solubility in water after 24 to 72 hrs by HPLC based shake flask method; type: physicochemical
In short: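 Equilibrium shake-flask solubility: excess compound placed in water, methanol, ethanol, acetonitrile, ethyl acetate or acetone and shaken 24-72 h at 25 °C. Filtered through 0.22 μm membrane, diluted, and quantified by HPLC on a C18 column with methanol/water 70/30 mobile phase and UV 251 nm. n=3, mean ± SD.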

[4] = Therapeutic index, ratio of CC50 for human H9 cells to EC50 for HIV1 subtype B NL4-3 infected in human H9 cells
In short: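 Ratio of CC50 to EC50, both measured in H9 cells: MTT cytotoxicity over seven days, and p24 ELISA after 7 days of NL4-3 infection at MOI 0.03.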

[5] = Cytotoxicity against human H9 cells assessed as reduction in cell viability after 7 days by MTT assay; type: cell-based
In short: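 MTT viability assay. H9 at 4×10^4 cells/well or PHA-stimulated PBMCs at 5×10^5 cells/well were incubated with serially diluted compound at 37 °C, 5% CO2 for seven days before MTT read-out. CC50 was calculated; mean ± standard deviation of three separate experiments.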

For `COc1ccccc1NC(=O)c1ccccc1Sc1ccc([N+](=O)[O-])cc1`, which inhibition [1] is on record?
The inhibition was “Active”.

What about the EC50 [2] of the same molecule?
Its EC50 is 263 µM.

With `COc1ccccc1NC(=O)c1c(NC(=O)C(N)Cc2ccccc2)cccc1S(=O)(=O)c1ccc([N+](=O)[O-])cc1` (stereo not given) as the molecule, how does the EC50 [2] read?
Its EC50 is 1.46 µM.

And the solubility thermodynamic [3]?
Its solubility thermodynamic is 120 µg/mL (≈ 209 µM).

And the “Ratio CC50/EC50” value [4]?
The value was 148.

What about the CC50 at 168 h [5] of the same molecule?
The CC50 at 168 h was 216 µM.

For `COc1ccccc1NC(=O)c1c(N)cccc1Sc1ccc([N+](=O)[O-])cc1`, which EC50 [2] is on record?
The EC50 was 1.87 µM.

What about the “Ratio CC50/EC50” value [4] of the same molecule?
The value was 207.

And the CC50 at 168 h [5]?
Its CC50 at 168 h is 387 µM.

For `COc1ccccc1NC(=O)c1c(N(C)C)cccc1S(=O)(=O)c1ccc([N+](=O)[O-])cc1`, which EC50 [2] is on record?
Its EC50 is 226 µM.

What about the “Ratio CC50/EC50” value [4] of the same molecule?
Its value is 1.94.

And the CC50 at 168 h [5]?
Its CC50 at 168 h is 439 µM.

What does the source list for `COc1ccccc1NC(=O)c1sccc1Sc1ccc([N+](=O)[O-])cc1`?
EC50 [2]: 62.2 µM; Ratio CC50/EC50 [4]: 7.59; CC50 at 168 h [5]: 472 µM
